An excerpt weighted towards active compounds, which were near 3.3% of everything screened.
Myeloid diff MLP: compounds promoting myeloid differentiation; ER-HoxA9 myeloid progenitors, lysozyme-GFP differentiation, flow cytometry; calls only at 10 µM; actives 1% (n = 360,000); AID 624256;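 active = normalized GFP-positive differentiation at or above the plate's own cutoff, the solvent-only control mean plus 3 SD; inconclusive = no clear call, values can overlap the other calls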;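 also: cells exposed to compound for four days before flow analysis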
CendR NRP1 mod: alters CendR peptide binding to human NRP-1; inhibition, % at 25 µM; FAM-RPARPAR peptide binding to NRP-1, fluorescence polarization; actives 0.85% (n = 360,000);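 active = inhibition or corrected inhibition above about 18%, plus a signal ratio from 0.5 to 1.5, limit read from the data, passing the limit was not always enough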
Arr AP2 block: blocks beta-arrestin peptide binding to AP2 adaptin; FITC-arrestin peptide / GST-AP2 beads, flow cytometry; AP2 beta2 appendage carries R879A mutation; inhibition, % at 10 µM; actives 0.31% (n = 340,000); AID 504490;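 active = inhibition above a set limit, near 3 SD of compounds lacking own fluorescence, cut at about 54% in these data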
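system = GST-tagged AP2 beta2-adaptin appendage (R879A) on 4 µm glutathione beads | reagent = FITC-labelled arrestin peptide probe, 50 nM final | schedule = compound with beads 12 min RT, then probe 1 h RT | signal = HyperCyt-sampled flow cytometry, FL1 channel, ex 488/em 535 nm | read-out = percent response from loss of bead-bound FITC fluorescence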
Exocytosis inh: lytic granule exocytosis inhibition. TALL-104 LAMP-1 surface exposure, flow cytometry; cells stimulated with thapsigargin and PMA. inhibition, % at 10 µM. actives 0.66% (n = 360,000);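 active = inhibition above about 55%, limit read from the data; inconclusive = no clear call, values can overlap the other calls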
ABCB6 inh MLPCN: blocks the human ABCB6 transporter; Q9NP58; K562-ABCB6 porphyrin accumulation, flow cytometry, 1 h; hits give low values; fluorescence ratio to DMSO, % at 10 µM; actives 0.19% (n = 360,000);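 active = fluorescence ratio to DMSO below 75%, the collection mean minus 3 SD; inconclusive = too few cells collected in the well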;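 also: signal is porphyrin accumulated inside mitochondria; lower ratio means ABCB6 inhibition with less porphyrin fluorescence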
ATG4B inhibitor: ATG4B (human) cysteine protease inhibition; ATG4B cleavage of LC3-PLA2, NBD-HPC fluorescence, 1 h; inhibition, % at 8.33 µM; Q9Y4P1; actives 0.51% (n = 340,000); in the data active = inhibition above about 40%
Target sequence (Q9Y4P1 whole entry, looked up): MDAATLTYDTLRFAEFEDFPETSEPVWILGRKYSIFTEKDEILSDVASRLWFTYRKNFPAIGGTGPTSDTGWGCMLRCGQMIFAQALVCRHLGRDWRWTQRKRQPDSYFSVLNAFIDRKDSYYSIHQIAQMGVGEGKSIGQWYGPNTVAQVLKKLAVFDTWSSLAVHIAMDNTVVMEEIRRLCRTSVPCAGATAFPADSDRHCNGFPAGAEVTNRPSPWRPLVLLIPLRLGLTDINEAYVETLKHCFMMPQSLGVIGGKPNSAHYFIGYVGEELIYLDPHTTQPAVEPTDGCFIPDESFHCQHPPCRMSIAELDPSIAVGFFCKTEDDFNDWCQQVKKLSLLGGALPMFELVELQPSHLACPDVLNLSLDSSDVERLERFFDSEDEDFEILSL
Exocytosis CP01: blocks lytic granule exocytosis. inhibition, % at 10 µM. shares compounds with Exocytosis inh. TALL-104 cells, LAMP-1 externalization, flow cytometry; stimulated with PMA plus thapsigargin. actives 11% (n = 1,500); in the data active = inhibition above about 60%
Large screens that a line does not name were inactive (follow-up assays come after a bar, where shown); ! = repeats disagree.

N#CCC(=O)Nc1ccc(C(=O)NNC(=S)NC2CC2)cc1	none
Cc1ccc2c(c1)N(C(=O)CCC(=O)N1CCC(C(N)=O)CC1)CC(C)O2 (centres undefined)	none
COC(=O)C1=C(C)N(c2ccc(S(N)(=O)=O)cc2)C(=O)C1	none
COc1ccc(C(O)(C(=O)NNc2ccc(C)cc2)c2cccs2)cc1 (centres undefined)	none
Cc1oc(-c2cccc(Cl)c2)nc1CN1CCC(C(=O)NCCCN2CC(C)CC(C)C2)CC1 (centres undefined)	none (no result: Myeloid diff MLP)
Cc1ccc(/C=C/C(=O)O)cc1S(=O)(=O)N1CCc2ccccc21	none
CCN(CC)S(=O)(=O)c1ccc(S(=O)(=O)N2CCC(N3CCCCC3)CC2)cc1	Exocytosis inh 62.1 | Exocytosis CP01 inactive
CCN(CC)CCCN(C(=O)c1ccc(Br)cc1)c1nc(-c2ccc(OC)cc2)cs1	Exocytosis inh 63 | Exocytosis CP01 inactive
Cc1ccc(-n2nnc3c(=O)oc4ccccc4c32)cc1	Exocytosis inh 94 | Exocytosis CP01 83
Clc1ccc(C2Nc3cccc4cccc(c34)N2)c(Cl)c1	Exocytosis inh 73.6 | Exocytosis CP01 inactive
O=C1N/C(=N\N=C\c2cccs2)SC1Cc1cccc(Cl)c1 (centres undefined)	none
CN(CC(=O)NCCc1ccc(F)cc1)Cc1ccc(Br)cc1	Exocytosis inh 69.8 | Exocytosis CP01 inactive
N#Cc1cccc(CN2CCCN(Cc3ccc(F)cc3)S2(=O)=O)c1	Exocytosis inh 85.1 | Exocytosis CP01 inactive
C=CCn1c(NS(=O)(=O)c2ccccc2)c(S(=O)(=O)c2ccc(C)cc2)c2nc3ccccc3nc21	none
CC(C)CN(C(=O)COC(=O)c1ccccc1SCC(=O)N1CCCC1)C1CCS(=O)(=O)C1 (centres undefined)	none
COc1ccc(NC(=O)CC2C(=O)N(Cc3ccccc3)C(=S)N2CCN2CCOCC2)cc1 (centres undefined)	none
CCOC(=O)Cn1cnc2c(nnn2-c2cccc(OC)c2)c1=O	none
CCCCn1nnnc1C(c1cccc2ccccc12)N1CCN(C/C=C/c2ccccc2)CC1 (centres undefined)	Exocytosis inh 58 (no result: Arr AP2 block, ATG4B inhibitor) | Exocytosis CP01 inactive
O=C(NCC1CCCN(C(=O)NCc2ccccc2)C1)c1ccc2c(c1)OCO2 (centres undefined)	none
CCOC(=O)Cn1c(=O)oc2cc(S(=O)(=O)N(C)c3ccc(OC)cc3)ccc21	Exocytosis inh 59 | Exocytosis CP01 inactive
COCCCNC(=O)CCn1c(=O)c2ccccc2n(CC(=O)Nc2c(C)cccc2C)c1=O	none
CCN(CC)C(=O)Cn1cc(S(=O)(=O)CC(=O)N2CCCCCC2)c2ccccc21	none
COc1ccc(CCNCC(O)COc2ccc(OC)cc2C(C)(C)C)cc1 (centres undefined)	Exocytosis inh 61 | Exocytosis CP01 inactive
COc1ccccc1-c1cc(C(F)(F)F)nc(S(=O)(=O)CCCC(=O)N2CCCCC2C)n1 (centres undefined)	Exocytosis inh 64 (no result: Myeloid diff MLP) | Exocytosis CP01 inactive
O=c1c2c(nc3nc(NCc4ccc(Cl)cc4)[nH]n13)CCC2	none
CCCCCCCn1c2c(c(=N)c3ccccc31)CCC2	Exocytosis inh 71 (no result: Myeloid diff MLP) | Exocytosis CP01 inactive
Cc1cncn1CCc1nc2c3ccccc3nc(SCC(=O)Nc3cccc(Cl)c3)n2n1	Exocytosis inh 68.5 | Exocytosis CP01 81.0
CC(C)CC(=O)Nc1nnc(SCC(=O)Nc2nccs2)s1	none
O=C(Nc1cccc(Cl)c1)c1ccc2c(c1)OCCO2	Exocytosis inh 61.4 | Exocytosis CP01 inactive
O=C(O)C1=C2C(=O)Nc3cccc(c32)C2(C1)C(=O)Nc1ccccc12 (centres undefined)	none (no result: Arr AP2 block, ATG4B inhibitor)
COc1c(C(=O)NCCSC(C)(C)C)ccc2ccccc12	none
C=CCN1C(=O)C(CC(=O)Nc2ccc(OCCC)cc2)N(CCCN2CCN(Cc3ccccc3)CC2)C1=S (centres undefined)	Exocytosis inh 58 | Exocytosis CP01 inactive
CN(C)CCNc1cnn(-c2ccccc2)c(=O)c1Cl	none
CCCCC(=O)Nc1nnc(CCc2ccccc2)s1	none
Cc1ccc(NC(=O)CN2C(=O)C(=O)N(C3CCCC3)C2=O)c(Cl)c1	none
OC(COCC1CC=CCC1)Cn1cnc2ccccc21 (centres undefined)	none
CCOC(=O)Cn1c(=O)oc2cc(S(=O)(=O)N(C)c3cccc(C)c3)ccc21	Exocytosis inh 62 | Exocytosis CP01 inactive
O=C(Nc1ccc2c(c1)OCO2)C1CC(=O)N(c2ccc(F)cc2)C1 (centres undefined)	none
COc1ccc(S(=O)(=O)N2CCN(C(=O)CCSc3ccccc3)CC2)cc1	Exocytosis inh 102 | Exocytosis CP01 inactive
CCCC(NC(=O)C(C)NC(=O)CO/N=C1\C=C2CCC3C4CCC(C(C)=O)[C@@]4(C)CCC3[C@@]2(C)CC1)C(=O)O (some centres undefined)	none
NC(=O)CC(NC(=O)Cc1cccc2ccccc12)c1ccc(N2CCC(Cc3ccccc3)CC2)c([N+](=O)[O-])c1 (centres undefined)	Exocytosis inh 60 | Exocytosis CP01 inactive
Cc1ccc(OCC(=O)Nc2ccc3c(c2)nc2n3CCOC2)cc1	none
Oc1c(I)cc(I)c2cccnc12	Myeloid diff MLP inconclusive, Exocytosis inh 73.9 | Exocytosis CP01 inactive
O=C(Nc1ccc(NC(=O)c2cccs2)cc1Cl)c1ccco1	none
CC(=O)C1=CCC(c2ccccc2Cl)N(S(=O)(=O)c2ccc(C)cc2)C1 (centres undefined)	none (no result: Arr AP2 block, ATG4B inhibitor)
COCc1cc(C)nc2sc(C(=O)Nc3ccc(C(=O)OC)cc3)c(N)c12	Exocytosis inh 84.8 | Exocytosis CP01 inactive
O=C(N[C@@H](Cc1ccccc1)C(=O)O)c1ccc(C(F)(F)F)cc1	Exocytosis inh 84.5 | Exocytosis CP01 inactive
CCc1cnc(Nc2nc(C(N)Cc3ccc(F)cc3)cs2)nc1 (centres undefined)	none (no result: Arr AP2 block, ATG4B inhibitor)
COc1ccccc1NC(=O)C(C)N(C)Cc1ccc(Cl)s1 (centres undefined)	Exocytosis inh 58 | Exocytosis CP01 inactive
CC(C)n1c2ccccc2c2cc([N+](=O)[O-])ccc21	none
COC(=O)c1cccc(NC(=O)/C=C/c2ccc([N+](=O)[O-])cc2)c1	none
CCOC(=O)c1c2c(n(Cc3ccccc3)c1C)C(=O)C(=O)c1ccccc1-2	Myeloid diff MLP inconclusive, CendR NRP1 mod 32, Exocytosis inh 99 | Exocytosis CP01 inactive
O=C(N/N=C/c1sc(N2CCOCC2)nc1-c1ccccc1)c1ccccc1Cl	none
CC(CC12CC3CC(CC(C3)C1)C2)NCc1ccccc1O (centres undefined)	Exocytosis inh 61 | Exocytosis CP01 inactive
CC1(C2CC2)NC(=O)N(CC(=O)NCC(=O)Nc2ccc(F)c(F)c2F)C1=O (centres undefined)	Exocytosis inh 56 | Exocytosis CP01 inactive
O=C(Nc1ccc([N+](=O)[O-])cc1)N1CCc2ccccc2C1	Exocytosis inh 85.4 | Exocytosis CP01 inactive
O=C(O)C1=C[C@H](c2ccccc2)C[C@H](OCCCCO)O1	Exocytosis inh 58 | Exocytosis CP01 inactive
CCOCCCn1c(=N)c(C(N)=S)cc2c(=O)n3cccc(C)c3nc21	none
COc1ccc(Cl)cc1Nc1cc(C)nc2ccccc12	Exocytosis inh 76 | Exocytosis CP01 inactive
COc1cc2c(cc1OC)C(CCc1ccccc1)=NCC2	Exocytosis inh 62.7 | Exocytosis CP01 inactive

Source: PubChem (several laboratories)
